The text below walks through data of ChEMBL document CHEMBL3865837, “Chemical Constituents of the Rhizomes of Bletilla formosana and Their Potential Anti-inflammatory Activity” (J Nat Prod, 2016).

Test [1] in a line: Antiinflammatory activity in human neutrophils assessed as inhibition of fMLP/CB-induced elastase release using MeO-Suc-Ala-Ala-Pro-Val-p-nitroanilide as elastase substrate preincubated for 5 mins followed by fMLP/CB-induction. Particulars: Neutrophil. The test is classed as functional, cell-based. The method in brief: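 Donor neutrophils (dextran/Ficoll/hypotonic lysis, held at 4 °C in Ca2+-free HBSS pH 7.4) at 6 × 10^5 cells/mL, equilibrated with 100 μM MeO-Suc-Ala-Ala-Pro-Val-p-nitroanilide at 37 °C for 2 min. Compound or 0.1% DMSO vehicle added for 5 min, then activated with FMLP 100 nM plus CB 0.5 μg/mL. A405 read continuously. IC50 given as mean ± SEM, n = 3 or 4.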

Test [2] in a line: Antiinflammatory activity in human neutrophils assessed as inhibition of FMLP/cytochalasin B-induced superoxide anion generation by measuring superoxide dismutase-inhibitable reduction of ferricytochrome c preincubated for 5 mins followed by FMLP/cytochalasin B-induction by spectrophotometric analysis. The test is classed as functional, cell-based. Particulars: Neutrophil. An outline of the steps:
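Neutrophils isolated from healthy donor venous blood (20−30 years old) by dextran sedimentation, Ficoll Hypaque centrifugation and hypotonic erythrocyte lysis, kept at 4 °C in Ca2+-free HBSS pH 7.4. Cells (6 × 10^5 cells/mL) with 0.5 mg/mL ferricytochrome c and 1 mM Ca2+, 37 °C 2 min; compound or 0.1% DMSO 5 min; CB 1 μg/mL 3 min; FMLP 100 nM. A550 followed continuously, ±SOD 100 U/mL; IC50, mean ± SEM, n = 3 or 4.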

As a reminder, the IC50 is the concentration that gives 50% inhibition.

Bounds are passed on as bounds.

As for `COc1cc2c(ccc3c(-c4c(O)cc(OC)c5c4ccc4cc(O)c(OC)cc45)c(O)cc(OC)c32)cc1O`, the values for the IC50 in test [1] and in test [2] were 0.3 µM and 1.5 µM, respectively.

Regarding `COc1c(O)cc2ccc3c(Cc4ccc(O)cc4)c(O)ccc3c2c1OC`, the IC50 in test [1] is 1.3 µM; in test [2] it was 1.4 µM.

For the molecule `O=Cc1ccc(O)cc1` [4-HYDROXYBENZALDEHYDE], the IC50 in test [1] is 3.3 µM; in test [2], greater than 10 µM.

As to `COC1=CC(=O)C2=C(CCc3cc(O)ccc32)C1=O`, the IC50 in test [1] and in test [2] was greater than 10 µM throughout.

Regarding `COc1cc(O)cc2c1-c1cc(-c3c(O)cc(OC)c4c3ccc3cc(O)ccc34)c(O)cc1CC2`, the IC50 was determined as 1.2 µM in test [1] and 4.2 µM in test [2].

For `COc1c(Cc2ccc(O)cc2)c(O)c(Cc2ccc(O)cc2)c2c1-c1ccc(O)cc1CC2`, the IC50 in test [1] was determined as 1.8 µM; in test [2], 1.1 µM.

Turning to `COc1cc2ccc3cc(O)ccc3c2c(OC)c1O`, the IC50 in test [1] was found to be 4.9 µM; in test [2], 2.6 µM.

For `COc1cc(CCc2cccc(O)c2)c(Cc2ccc(O)cc2)c(O)c1Cc1ccc(O)cc1`, the IC50 in test [1] and in test [2] was 1.1 µM in each case.

In the case of `COc1c(Cc2ccc(O)cc2)c(O)cc2c1-c1ccc(O)cc1CC2`, the figures for the IC50 in test [1] and in test [2] were 2 µM and 0.2 µM, respectively.

Consider `CC[C@@H](CC[C@@H](C)[C@H]1CC[C@H]2[C@@H]3CC=C4C[C@@H](O[C@@H]5O[C@H](CO)[C@@H](O)[C@H](O)[C@H]5O)CC[C@]4(C)[C@H]3CC[C@]12C)C(C)C`, for which the IC50 in test [1] and in test [2] was greater than 10 µM each time.

Turning to `COc1cc(O)c(Cc2ccc(O)cc2)c(CCc2cccc(O)c2)c1`, the IC50 in test [1] is 2.2 µM; in test [2], 3.6 µM.

As for `COc1c(O)c(-c2c(O)c(OC)c(OC)c3c2CCc2cc(O)ccc2-3)c2c(c1OC)-c1ccc(O)cc1CC2`, the IC50 in test [1] is greater than 10 µM; in test [2] it was 2.5 µM.

On to `CC[C@H](Nc1ncnc2[nH]cnc12)c1nc2cccc(F)c2c(=O)n1-c1ccccc1` [IDELALISIB], for which the IC50 amounted to 0.3 µM in test [1] and 0.1 µM in test [2].

On to `COc1cc(O)c(-c2c(O)cc(OC)c3c2ccc2cc(O)ccc23)c2c1-c1ccc(O)cc1CC2` [CIRRHOPETALANTHRIN], for which the IC50 in test [1] stood at 0.6 µM; in test [2], 0.9 µM.

On to `COc1cc(O)c(Cc2ccc(O)cc2)c2ccc3cc(O)ccc3c12`, for which the IC50 is 0.9 µM in test [1] and 0.5 µM in test [2].

Consider `COc1cc(O)c(Cc2ccc(O)cc2)c2c1-c1ccc(O)cc1CC2`, for which the IC50 came out at 2 µM in test [1] and 0.2 µM in test [2].

For the molecule `COc1cccc(CCc2c(Cc3ccc(O)cc3)c(O)cc(OC)c2Cc2ccc(O)cc2)c1`, the IC50 in test [1] was 4.2 µM; in test [2], 6.3 µM.

As to `COc1cc(O)c(Cc2ccc(O)cc2)c(CCc2cccc(O)c2)c1Cc1ccc(O)cc1`, the IC50 in test [1] and in test [2] was 0.7 µM each time.

Take `COc1cc2c(cc1O)CCc1cc(O)c(OC)c(OC)c1-2`: the IC50 in test [1] turned out to be 5.7 µM; in test [2], 0.2 µM.

In the case of `COc1cc(O)cc2c1-c1cc(-c3c(O)cc(OC)c4c3CCc3cc(O)ccc3-4)c(O)cc1CC2`, the IC50 in test [1] is 0.5 µM; in test [2] it was 1.5 µM.

Turning to `COc1cc2c(ccc3cc(O)c(OC)c(OC)c32)cc1O`, the concentration for half-maximal inhibition (IC50) stood at 2.1 µM in test [1] and 2 µM in test [2].

On to `COc1cc(O)cc(CCc2cccc(O)c2)c1` [BATATASIN III], for which the IC50 in test [1] stood at 4.7 µM; in test [2], 0.9 µM.

As for `COc1c(O)cc2ccc3cc(O)ccc3c2c1OC` [NUDOL], the IC50 is greater than 10 µM in test [1] and 1.7 µM in test [2].

Take `COc1cc(O)c(-c2c(O)cc3c(c2OC)-c2ccc(O)cc2CC3)c2c1-c1ccc(O)cc1CC2`: the IC50 is 1.4 µM in test [1] and 1.8 µM in test [2].

Turning to `COc1cc(O)cc(CCc2cccc(O)c2)c1-c1c(OC)cc(O)c2c1CCc1cc(O)ccc1-2`, the values for the IC50 in test [1] and in test [2] were 0.6 µM and 0.4 µM, respectively.

As to `COc1cccc(CCc2cc(O)cc(OC)c2)c1`, the IC50 in test [1] is greater than 10 µM; in test [2], 6.5 µM.

On to `COc1cc(O)cc(CCc2cccc(O)c2)c1Cc1ccc(O)cc1`, for which the IC50 in test [1] is 2.8 µM; in test [2], 1.7 µM.

Take `COc1c(O)c(Cc2ccc(O)cc2)c2ccc3cc(O)ccc3c2c1OC`: the IC50 in test [1] turned out to be 1.9 µM; in test [2], 1.6 µM.

On to `COc1cc(O)cc2c1-c1ccc(O)cc1CC2`, for which the figures for the IC50 in test [1] and in test [2] were greater than 10 µM and 0.4 µM, respectively.

For `COc1c(O)cc2c(c1OC)-c1ccc(O)cc1CC2` [ERIANTHRIDIN], the IC50 in test [1] stood at 2 µM; in test [2], 0.3 µM.

Regarding `COc1cc(CCc2cccc(O)c2)cc(O)c1-c1c(O)cc(OC)c2c1CCc1cc(O)ccc1-2`, the results for the IC50 in test [1] and in test [2] were greater than 10 µM and 4.9 µM, respectively.

Regarding `COc1cc(O)cc(CCc2ccccc2)c1`, the IC50 in test [1] was greater than 10 µM; in test [2] it was 6.5 µM.

Take `COc1cc(O)cc(CCc2ccc(O)c(OC)c2)c1` [GIGANTOL]: the IC50 in test [1] worked out at 3.2 µM; in test [2], 2.1 µM.

Take `COc1cc(O)c(-c2c(O)c(Cc3ccc(O)cc3)c3c(c2OC)-c2ccc(O)cc2CC3)c2c1-c1ccc(O)cc1CC2`: the IC50 in test [1] amounted to 0.4 µM; in test [2], 0.2 µM.

Turning to `COc1cc2ccc3c(-c4c(O)cc(OC)c5c4ccc4cc(O)c(OC)cc45)c(O)cc(OC)c3c2cc1O`, the figures for the IC50 in test [1] and in test [2] were 1.6 µM and 2.8 µM, respectively.

As for `CC(C)C[C@@](O)(CC(=O)OCc1ccc(O[C@@H]2O[C@H](CO)[C@@H](O)[C@H](O)[C@H]2O)cc1)C(=O)OCc1ccc(O[C@@H]2O[C@H](CO)[C@@H](O)[C@H](O)[C@H]2O)cc1`, the IC50 in test [1] and in test [2] was greater than 10 µM each time.

Turning to `COc1cc(O)c(-c2c(O)cc(OC)c3c2ccc2cc(O)ccc23)c2ccc3cc(O)ccc3c12` [CIRRHOPETALANTHIN], the IC50 in test [1] came to 0.6 µM; in test [2], 1.4 µM.

Take `COc1cc(CCc2cccc(O)c2)cc(O)c1Cc1ccc(O)cc1`: the values for the IC50 in test [1] and in test [2] were 0.9 µM and 2.2 µM, respectively.

`COc1cc2c(cc1O)CCc1c(-c3c(O)cc(OC)c4c3CCc3cc(O)ccc3-4)c(O)cc(OC)c1-2`: the IC50 came out at 0.7 µM in test [1] and 2.4 µM in test [2].

With `COc1cc2c(ccc3c(-c4c(O)cc(OC)c5c4ccc4cc(O)ccc45)c(O)cc(OC)c32)cc1O`, the IC50 is 1.7 µM in test [1] and 1.9 µM in test [2].

Regarding `CCOCc1ccc(O)cc1`, the IC50 in test [1] and in test [2] was greater than 10 µM each time.
